Measured values taken from ChEMBL document CHEMBL4130443, “Targeting breast cancer stem cells by novel HDAC3-selective inhibitors” (Eur J Med Chem, 2017).
pIC50: −log10 of the molar value. Values belong to the compound of their own block, whether it stands above or below them. Activity calls are given as the source filed them. No cut-off for these calls is given here.

Key:
Histone deacetylase 1 [1] = biological target: T1, Histone deacetylase 1 (Homo sapiens, UniProt Q13547); assay: Inhibition of human HDAC1 at 1 uM using p53 (379 to 382 residues) derived fluorogenic peptide RHKKAc
Procedure, shortened: (§1)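 Isoform profiling run by a commercial vendor with compounds at 1 µM. Values are percent inhibition, each the average of two determinations.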

[2] = biological target: Histone deacetylase 4 (Homo sapiens) (UniProt P56524); assay: Inhibition of human HDAC4 at 1 uM using Boc-Lys(trifluoroacetyl)-AMC substrate; procedure, shortened: as §1
[3] = biological target: T2, Protein deacetylase HDAC6 (Homo sapiens) (UniProt Q9UBN7); assay: Inhibition of HDAC6 in human MDA-MB-231 cells assessed as increase in histone H3K9 acetylation at 0.25 uM incubated for 48 hrs by Western blot method; assay type: cell-based; details: in the assay text read “tubulin acetylation” for “histone H3K9 acetylation”
T2 sequence (whole entry): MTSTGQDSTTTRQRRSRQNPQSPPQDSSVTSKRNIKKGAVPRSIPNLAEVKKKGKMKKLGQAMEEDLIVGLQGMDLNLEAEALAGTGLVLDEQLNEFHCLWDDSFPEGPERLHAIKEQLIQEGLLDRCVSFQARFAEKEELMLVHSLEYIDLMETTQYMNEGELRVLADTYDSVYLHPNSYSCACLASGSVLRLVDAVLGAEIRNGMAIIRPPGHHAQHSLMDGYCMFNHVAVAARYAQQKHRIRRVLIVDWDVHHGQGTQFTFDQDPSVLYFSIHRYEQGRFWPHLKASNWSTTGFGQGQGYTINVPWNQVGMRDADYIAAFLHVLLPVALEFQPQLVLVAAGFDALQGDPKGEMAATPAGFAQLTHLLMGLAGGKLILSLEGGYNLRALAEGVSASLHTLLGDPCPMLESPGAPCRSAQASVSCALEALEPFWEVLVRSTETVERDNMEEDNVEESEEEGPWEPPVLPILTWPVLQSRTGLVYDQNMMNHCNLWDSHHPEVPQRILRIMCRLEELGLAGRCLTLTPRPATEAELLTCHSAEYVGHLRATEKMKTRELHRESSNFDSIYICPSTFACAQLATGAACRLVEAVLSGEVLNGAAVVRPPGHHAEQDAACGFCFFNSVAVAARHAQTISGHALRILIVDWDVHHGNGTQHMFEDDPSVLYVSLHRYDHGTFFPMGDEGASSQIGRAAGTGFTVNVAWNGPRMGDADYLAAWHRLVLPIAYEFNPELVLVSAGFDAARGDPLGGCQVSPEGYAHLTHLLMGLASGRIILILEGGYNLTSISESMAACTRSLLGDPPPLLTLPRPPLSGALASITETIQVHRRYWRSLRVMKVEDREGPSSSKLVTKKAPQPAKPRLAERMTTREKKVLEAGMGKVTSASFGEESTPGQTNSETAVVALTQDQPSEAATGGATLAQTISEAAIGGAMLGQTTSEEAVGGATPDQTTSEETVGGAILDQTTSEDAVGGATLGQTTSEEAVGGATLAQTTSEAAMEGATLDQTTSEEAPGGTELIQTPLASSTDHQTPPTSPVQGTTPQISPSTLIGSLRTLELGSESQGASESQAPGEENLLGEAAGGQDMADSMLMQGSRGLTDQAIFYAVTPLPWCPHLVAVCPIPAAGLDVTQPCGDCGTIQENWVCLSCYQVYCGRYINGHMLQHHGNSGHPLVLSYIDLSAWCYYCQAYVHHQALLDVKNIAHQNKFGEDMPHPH
Procedure, shortened: (§2)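 Cells treated 48 h at the indicated concentrations, with a reference HDAC inhibitor at 0.25 µM as positive control on each blot. Lysed in 1% SDS, 10 mM EDTA, 50 mM Tris-HCl pH 8.1 with protease/phosphatase inhibitors, then sonicated. Equal protein by SDS-PAGE on nitrocellulose. Primary antibodies 1:1000 overnight at 4°C, HRP secondary, ECL. Blots for pan-H3 and H3K9 acetylation, tubulin acetylation and Notch1.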

[4] = biological target: Histone deacetylase 3/Nuclear receptor corepressor 2 (HDAC3/NCoR2) (Homo sapiens) (UniProt O15379+Q9Y618); assay: Inhibition of human HDAC3/NCOR2 at 1 uM using p53 (379 to 382 residues) derived fluorogenic peptide RHKKAc; assay type: protein-complex assay; procedure, shortened: as §1
[5] = biological target: Histone deacetylase 5 (Homo sapiens) (UniProt Q9UQL6); assay: Inhibition of human HDAC5 at 1 uM using Boc-Lys(trifluoroacetyl)-AMC substrate; procedure, shortened: as §1
Histone deacetylase 2 [6] = biological target: T3, Histone deacetylase 2 (Homo sapiens, UniProt Q92769); assay: Inhibition of human HDAC2 at 1 uM using p53 (379 to 382 residues) derived fluorogenic peptide RHKKAc; procedure, shortened: as §1
[7] = biological target: T4, Histone deacetylase 8 (Homo sapiens) (UniProt Q9BY41); assay: Inhibition of HDAC8 in human MDA-MB-231 cells assessed as reduction in Notch1 expression at 0.25 uM incubated for 48 hrs by Western blot method; assay type: cell-based; procedure, shortened: as §2
T4 sequence (whole entry): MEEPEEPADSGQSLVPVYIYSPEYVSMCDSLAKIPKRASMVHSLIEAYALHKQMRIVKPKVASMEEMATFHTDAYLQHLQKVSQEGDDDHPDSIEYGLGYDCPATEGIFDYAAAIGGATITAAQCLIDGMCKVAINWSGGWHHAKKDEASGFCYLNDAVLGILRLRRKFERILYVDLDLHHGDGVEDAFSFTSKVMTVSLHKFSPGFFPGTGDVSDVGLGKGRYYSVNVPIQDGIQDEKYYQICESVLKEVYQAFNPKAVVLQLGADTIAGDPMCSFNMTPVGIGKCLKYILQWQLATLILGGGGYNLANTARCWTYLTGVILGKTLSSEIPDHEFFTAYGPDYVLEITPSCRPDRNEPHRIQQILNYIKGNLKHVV

[8] = biological target: T2, Protein deacetylase HDAC6 (Homo sapiens); assay: Inhibition of human HDAC6 at 1 uM using p53 (379 to 382 residues) derived fluorogenic peptide RHKKAc; procedure, shortened: as §1
[9] = biological target: T4, Histone deacetylase 8 (Homo sapiens); assay: Inhibition of human HDAC8 at 1 uM using p53 (379 to 382 residues) derived fluorogenic peptide RHKAcKAc; procedure, shortened: as §1
[10] = biological target: T5, Histone deacetylase (Homo sapiens) (UniProt Q13547+O15379+Q9UBN7+Q92769+Q9UQL6+Q8WUI4+Q9BY41+Q96DB2+P56524+Q9UKV0+Q969S8); assay: Inhibition of HDAC in human MDA-MB-231 cells assessed as increase in histone H3 acetylation at 0.1 to 2.5uM incubated for 48 hrs by Western blot method; assay type: cell-based; procedure, shortened: as §2
[11] = biological target: T4, Histone deacetylase 8 (Homo sapiens); assay: Inhibition of HDAC8 in human MDA-MB-231 cells assessed as reduction in Notch1 expression at 2.5uM incubated for 48 hrs by Western blot method; assay type: cell-based; procedure, shortened: as §2
[12] = biological target: T2, Protein deacetylase HDAC6 (Homo sapiens); assay: Inhibition of HDAC6 in human MDA-MB-231 cells assessed as increase in histone H3K9 acetylation at 0.1 to 2.5uM incubated for 48 hrs by Western blot method; assay type: cell-based; details: in the assay text read “tubulin acetylation” for “histone H3K9 acetylation”; procedure, shortened: as §2
[13] = biological target: T5, Histone deacetylase (Homo sapiens); assay: Inhibition of HDAC in human MDA-MB-231 cells assessed as increase in histone H3K9 acetylation at 0.1 to 2.5uM incubated for 48 hrs by Western blot method; assay type: cell-based; procedure, shortened: as §2
MDA-MB-231 [14] = assay: Growth inhibition of human MDA-MB-231 cells incubated for 48 to 72 hrs by crystal violet staining based assay; assay type: functional, cell-based
Procedure, shortened: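 Cells plated at 5000/well and left overnight, then treated in 5% FBS for 24, 48 and 72 h. Washed with PBS, stained 20 min with 0.5% crystal violet in 20% methanol, stain solubilized in 2% SDS, absorbance read at 550. Growth inhibition calculated as (1-Nt/Nc) x 100 against vehicle wells. N = 6.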

MDA-MB-231 [15] = assay: Effect on beta-catenin mRNA expression in human MDA-MB-231 cells at 0.5 to 5 uM by RT-PCR method; assay type: cell-based; details: mda-mb-231, 5 µM
Procedure, shortened: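 Monolayer cells treated at graded concentrations. Total RNA isolated with TRIzol. β-catenin mRNA assessed by RT-PCR with β-actin as reference.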

[16] = biological target: Histone deacetylase 3 (Homo sapiens) (UniProt O15379); assay: Inhibition of HDAC3 in human MDA-MB-231 cells assessed as reduction in beta-catenin expression at 0.5 to 5 uM by immunoblotting; assay type: cell-based
Procedure, shortened: (§3)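 Monolayer cells treated in 5% FBS at graded concentrations. Lysed in SDS/EDTA/Tris pH 8.1 buffer, equal protein immunoblotted with primary antibodies 1:1000 overnight at 4°C. Detected by ECL for phospho-Akt, β-catenin and histone H3 pan/H3K9 acetylation.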

MDA-MB-231 [17] = assay: Inhibition of mammosphere formation of human MDA-MB-231 cells incubated for 7 days; details: MDA-MB-231, 168 h
[18] = biological target: Histone deacetylase 3 (Homo sapiens) (UniProt O15379); assay: Inhibition of HDAC3 in human MDA-MB-231 cells assessed as reduction in Akt phosphorylation at 0.5 to 5 uM by immunoblotting; assay type: cell-based; procedure, shortened: as §3
Histone deacetylase 2 [19] = biological target: T3, Histone deacetylase 2; assay: Inhibition of human HDAC2 using p53 (379 to 382 residues) derived fluorogenic peptide RHKKAc
[20] = biological target: Histone deacetylase 3 (Homo sapiens) (UniProt O15379); assay: Inhibition of HDAC3 in human MDA-MB-231 cells assessed as increase in histone H3 acetylation at 0.5 to 5 uM by immunoblotting; assay type: cell-based; procedure, shortened: as §3
[21] = biological target: Histone deacetylase 3/Nuclear receptor corepressor 2 (HDAC3/NCoR2) (Homo sapiens, UniProt O15379); assay: Inhibition of human HDAC3/NCOR2 using p53 (379 to 382 residues) derived fluorogenic peptide RHKKAc; assay type: protein-complex assay
Histone deacetylase 1 [22] = biological target: T1, Histone deacetylase 1; assay: Inhibition of human HDAC1 using p53 (379 to 382 residues) derived fluorogenic peptide RHKKAc
MDA-MB-231 [23] = assay: Inhibition of colony formation of human MDA-MB-231 cells incubated for 48 hrs by crystal violet staining based assay; details: MDA-MB-231, 48 h
MDA-MB-231 [24] = assay: Cytotoxicity in human MDA-MB-231 cells assessed as reduction in cell viability incubated for 24 to 72 hrs by MTT assay; assay type: functional, cell-based
Procedure, shortened: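 MDA-MB-231 seeded 5,000 cells/well with 10% FBS, left overnight, then exposed to agents in 5% FBS for 24, 48 and 72 h. MTT added for 1 h, dye dissolved in DMSO, absorbance at 560 nm. Viability given as percent of the matching vehicle-treated control. N = 6.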

T3 sequence (Q92769 whole entry, the tested form may be a part): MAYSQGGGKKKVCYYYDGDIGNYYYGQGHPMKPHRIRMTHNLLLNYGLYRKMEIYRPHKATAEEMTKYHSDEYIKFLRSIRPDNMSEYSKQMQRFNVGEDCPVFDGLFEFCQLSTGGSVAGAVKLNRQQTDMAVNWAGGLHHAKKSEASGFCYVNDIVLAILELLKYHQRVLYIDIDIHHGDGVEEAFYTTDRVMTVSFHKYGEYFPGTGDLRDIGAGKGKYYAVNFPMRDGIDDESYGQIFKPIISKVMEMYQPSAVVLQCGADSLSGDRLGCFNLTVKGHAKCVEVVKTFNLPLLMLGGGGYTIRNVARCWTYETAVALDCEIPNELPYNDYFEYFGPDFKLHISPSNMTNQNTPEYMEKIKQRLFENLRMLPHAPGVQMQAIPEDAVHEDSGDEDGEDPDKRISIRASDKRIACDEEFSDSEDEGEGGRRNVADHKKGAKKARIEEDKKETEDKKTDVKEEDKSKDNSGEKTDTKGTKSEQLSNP
T1 sequence (Q13547 whole entry, the tested form may be a part, canonical isoform): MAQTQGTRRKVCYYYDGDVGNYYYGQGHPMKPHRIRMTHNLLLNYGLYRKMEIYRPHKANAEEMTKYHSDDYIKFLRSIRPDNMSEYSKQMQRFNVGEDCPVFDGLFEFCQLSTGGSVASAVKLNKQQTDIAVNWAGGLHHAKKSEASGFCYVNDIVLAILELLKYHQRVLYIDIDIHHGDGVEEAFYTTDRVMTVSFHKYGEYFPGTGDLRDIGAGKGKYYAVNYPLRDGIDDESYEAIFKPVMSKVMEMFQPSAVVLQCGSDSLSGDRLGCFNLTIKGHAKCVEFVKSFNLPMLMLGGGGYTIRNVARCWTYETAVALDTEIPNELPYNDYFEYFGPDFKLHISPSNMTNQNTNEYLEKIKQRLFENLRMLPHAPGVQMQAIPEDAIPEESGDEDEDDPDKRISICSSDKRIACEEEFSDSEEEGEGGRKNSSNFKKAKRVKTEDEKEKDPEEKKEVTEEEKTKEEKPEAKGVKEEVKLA
Sequence of Histone deacetylase 3 (Homo sapiens) (O15379 whole entry, the tested form may be a part): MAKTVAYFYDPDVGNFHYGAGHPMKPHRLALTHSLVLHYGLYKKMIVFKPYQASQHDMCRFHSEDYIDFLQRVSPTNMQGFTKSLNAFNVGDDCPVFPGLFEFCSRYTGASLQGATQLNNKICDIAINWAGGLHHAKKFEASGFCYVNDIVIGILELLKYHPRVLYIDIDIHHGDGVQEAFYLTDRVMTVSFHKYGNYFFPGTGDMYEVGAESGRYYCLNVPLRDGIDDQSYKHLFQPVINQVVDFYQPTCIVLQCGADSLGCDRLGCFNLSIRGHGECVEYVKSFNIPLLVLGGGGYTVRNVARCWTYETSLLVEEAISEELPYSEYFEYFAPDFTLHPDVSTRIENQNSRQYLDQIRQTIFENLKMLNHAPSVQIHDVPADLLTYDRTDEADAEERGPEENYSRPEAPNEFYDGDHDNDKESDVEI
Sequence of Histone deacetylase 4 (Homo sapiens) (P56524 whole entry): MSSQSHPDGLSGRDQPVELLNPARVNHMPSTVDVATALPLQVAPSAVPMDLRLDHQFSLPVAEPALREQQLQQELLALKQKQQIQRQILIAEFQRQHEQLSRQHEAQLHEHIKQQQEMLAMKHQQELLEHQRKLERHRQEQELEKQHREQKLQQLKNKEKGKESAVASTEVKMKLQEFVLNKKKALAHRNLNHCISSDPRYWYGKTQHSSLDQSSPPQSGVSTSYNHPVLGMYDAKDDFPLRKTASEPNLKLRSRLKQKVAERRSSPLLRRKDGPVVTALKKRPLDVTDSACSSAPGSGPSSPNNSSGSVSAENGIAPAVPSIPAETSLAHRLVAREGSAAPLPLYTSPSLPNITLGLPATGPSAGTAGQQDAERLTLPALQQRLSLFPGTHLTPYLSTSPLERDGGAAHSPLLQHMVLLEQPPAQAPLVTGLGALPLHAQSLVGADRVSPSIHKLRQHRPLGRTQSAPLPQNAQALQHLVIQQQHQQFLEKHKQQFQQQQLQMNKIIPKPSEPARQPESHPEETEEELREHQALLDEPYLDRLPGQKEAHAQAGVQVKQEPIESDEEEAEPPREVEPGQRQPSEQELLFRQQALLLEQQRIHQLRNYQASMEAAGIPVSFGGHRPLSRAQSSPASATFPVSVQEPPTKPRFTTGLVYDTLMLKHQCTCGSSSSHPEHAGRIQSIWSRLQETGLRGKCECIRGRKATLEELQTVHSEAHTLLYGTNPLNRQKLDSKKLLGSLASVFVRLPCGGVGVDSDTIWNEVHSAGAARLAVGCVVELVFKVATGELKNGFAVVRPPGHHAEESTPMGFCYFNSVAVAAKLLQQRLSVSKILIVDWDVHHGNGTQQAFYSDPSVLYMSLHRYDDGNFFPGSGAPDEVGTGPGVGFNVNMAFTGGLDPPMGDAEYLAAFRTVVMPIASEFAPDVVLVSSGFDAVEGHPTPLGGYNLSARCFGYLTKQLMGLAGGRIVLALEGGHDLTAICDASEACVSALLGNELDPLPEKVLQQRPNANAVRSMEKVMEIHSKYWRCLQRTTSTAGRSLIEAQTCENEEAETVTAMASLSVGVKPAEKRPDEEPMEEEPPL
Sequence of Histone deacetylase 5 (Homo sapiens) (Q9UQL6 whole entry, the tested form may be a part): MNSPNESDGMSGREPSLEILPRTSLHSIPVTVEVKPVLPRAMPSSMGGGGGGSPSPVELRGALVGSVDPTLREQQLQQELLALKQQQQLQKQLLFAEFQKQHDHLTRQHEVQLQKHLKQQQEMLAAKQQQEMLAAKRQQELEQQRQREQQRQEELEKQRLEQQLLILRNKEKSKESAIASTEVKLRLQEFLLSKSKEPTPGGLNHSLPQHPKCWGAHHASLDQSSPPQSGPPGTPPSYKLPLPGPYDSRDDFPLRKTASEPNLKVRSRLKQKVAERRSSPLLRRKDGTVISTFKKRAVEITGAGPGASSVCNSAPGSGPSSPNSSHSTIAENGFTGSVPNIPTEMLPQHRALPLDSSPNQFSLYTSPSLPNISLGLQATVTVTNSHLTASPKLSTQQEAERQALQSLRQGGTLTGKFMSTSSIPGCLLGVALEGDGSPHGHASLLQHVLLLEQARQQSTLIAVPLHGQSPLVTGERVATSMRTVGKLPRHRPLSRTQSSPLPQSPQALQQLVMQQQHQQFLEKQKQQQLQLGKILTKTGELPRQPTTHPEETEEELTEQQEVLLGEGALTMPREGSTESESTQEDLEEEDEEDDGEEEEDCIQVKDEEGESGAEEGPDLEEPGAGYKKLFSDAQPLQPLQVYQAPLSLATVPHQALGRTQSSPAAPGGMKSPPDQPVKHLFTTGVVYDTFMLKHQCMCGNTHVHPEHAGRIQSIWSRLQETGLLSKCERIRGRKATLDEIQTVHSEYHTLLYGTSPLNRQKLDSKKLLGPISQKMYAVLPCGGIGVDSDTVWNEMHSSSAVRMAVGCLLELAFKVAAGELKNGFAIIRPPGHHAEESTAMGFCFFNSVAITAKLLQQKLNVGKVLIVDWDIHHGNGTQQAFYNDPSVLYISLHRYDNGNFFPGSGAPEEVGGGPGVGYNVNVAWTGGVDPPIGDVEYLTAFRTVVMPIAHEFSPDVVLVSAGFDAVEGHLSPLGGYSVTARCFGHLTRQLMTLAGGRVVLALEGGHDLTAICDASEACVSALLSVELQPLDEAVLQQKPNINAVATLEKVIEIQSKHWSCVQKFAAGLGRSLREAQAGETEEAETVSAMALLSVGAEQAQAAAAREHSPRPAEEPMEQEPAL

- inhibition (Histone deacetylase 1 [1]): 95%
- inhibition [2]: 21%
- inhibition [3]: Active
- inhibition [4]: 93%
- inhibition [5]: 0%
- inhibition (Histone deacetylase 2 [6]): 72%
- inhibition [7]: Active
- inhibition [8]: 100%
- inhibition [9]: 87%
SMILES: CC(C)[C@H](C(=O)Nc1ccc(C(=O)NO)cc1)c1ccccc1

- inhibition (Histone deacetylase 1 [1]): 80%
- inhibition [2]: 9%
- inhibition [4]: 76%
- inhibition [10]: Active
- inhibition [11]: Active
- inhibition [12]: inactive
- inhibition [5]: 9%
- inhibition [13]: Active
- inhibition (Histone deacetylase 2 [6]): 57%
- inhibition [8]: 16%
- inhibition [9]: 38%
SMILES: CC(C)[C@@H](C(=O)Nc1ccc(C(=O)Nc2ccccc2N)cc1)c1ccccc1

- pIC50 (MDA-MB-231 [14]): ≤ 5.00
- inhibition [16]: Dose-dependent effect
- pIC50 (MDA-MB-231 [17]): 6.00 to 6.30
- inhibition [18]: Dose-dependent effect
- pIC50 (Histone deacetylase 2 [19]): 5.49
- inhibition [20]: Dose-dependent effect
- pIC50 [21]: 6.74
- pIC50 (Histone deacetylase 1 [22]): 5.64
- pIC50 (MDA-MB-231 [23]): 6.00 to 6.30
SMILES: Nc1cc(F)ccc1NC(=O)c1ccc(NC(=O)Cc2ccccc2)cc1
- Activity (MDA-MB-231 [15]): Non-Toxic
- pIC50 (MDA-MB-231 [24]): ≤ 5.00
